Measurements of several laboratories.
pEC50, pIC50: −log10 of the molar value.
Cell line: RPMI-8226
Observed: cell growth or viability

Compound | assay | setting | quantity | result
CCC[C@H](Nc1nc(-c2ccc(NC(=O)NCC)c(OC)c2)ncc1C)c1cccnc1 | fluorescence | 72 h | pIC50 | 7.74
COc1cccc(Oc2ccccc2NC(=O)CNC(=O)c2cccc3ccccc23)c1 | SRB | 48 h | GI50 | 955 nM
COc1ccc(C(=O)/C=C/c2ccc(Cl)c(Cl)c2)cc1S(N)(=O)=O | SRB | 10 µM | inhibition | 107%
COc1ccc(C(=O)Nc2cccc(-c3nc(NC(P(=O)(O)O)P(=O)(O)O)c4ccsc4n3)c2)cc1F | MTS | 72 h | pEC50 | 6.34
COc1ccc(C(=O)/C=C/c2c(F)cccc2Cl)cc1S(N)(=O)=O | SRB | 10 µM | inhibition | 110%
CC(C)C[C@H](NC(=O)[C@H](Cc1ccccc1)NC(=O)c1cnccn1)B(O)O | ATP luminescence |  | pEC50 | 8.41
C=CC(=O)N1CCC[C@@H](n2nc(-c3ccc(Oc4ccccc4)cc3)c3c(N)ncnc32)C1 |  | 48 h | GI50 | > 10000 nM
CC[C@]1(O)C[C@H]2CN(CCc3c([nH]c4ccccc34)[C@@](C(=O)OC)(c3cc4c(cc3OC)N(C=O)[C@H]3[C@@](O)(C(=O)OC)[C@H](OC(C)=O)[C@]5(CC)C=CCN6CC[C@]43[C@@H]65)C2)C1 | fluorescence | 72 h | pIC50 | 7.75
N[C@@H]1CCCN(c2c(/C=C3\SC(=O)NC3=O)cccc2-c2ccccc2)C1 | thymidine uptake |  | GI50 | 2630 nM
CC(C)C[C@H](NC(=O)[C@H](Cc1ccccc1)NC(=O)c1cnccn1)B(O)O | ATP luminescence |  | pIC50 | 8.46
Cc1cc(C)n(C(=S)[S][Au][PH](CCCCCC[PH]([Au][S]C(=S)n2nc(C)cc2C)(c2ccccc2)c2ccccc2)(c2ccccc2)c2ccccc2)n1 |  |  | GI50 | 140 nM
COc1cc(Nc2nccc(-c3cnn4nc(OC)ccc34)n2)cc(C(F)(F)F)c1 | ATP luminescence |  | pIC50 | 6.66
O=C(Nc1cccc(-c2nc(NC(P(=O)(O)O)P(=O)(O)O)c3ccsc3n2)c1)c1ccc(C(F)(F)F)cc1 | MTS | 72 h | pEC50 | 6.15
